BAP1 block = inhibitors of BAP1 deubiquitinase, primary screen, biochemical, Ub-AMC fluorescence, kinetic | Ubiquitin carboxyl-terminal hydrolase BAP1 (Homo sapiens), Q92560 | recombinant BAP1, Ub-AMC hydrolysis fluorescence kinetic; hits give low values | calls only at 20 µM | 0.48% of 72,000 active | AID 436, 2006;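 active = activity remaining at or below 50% of control, provided the compound also passes the data quality filters; inactive = the rest, including low values that fail the filters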;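 note: 100% = DMSO wells rate and 0% = substrate alone blank rate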
M1 ag = M1 muscarinic receptor agonists, primary screen, CHO-M1 cells, Fluo-4 calcium, agonist mode; Muscarinic acetylcholine receptor M1; Fluo-4 calcium fluorescence; hits give high values; B-score at 10 µM; 3% of 64,000 active;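 active = fluorescence rise, raw or as B-score row- and column-corrected plate score, outside the 99.7% band of its plate's samples, either direction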
M1 antag = antagonists of rat M1 muscarinic receptor | Muscarinic acetylcholine receptor M1 (Rattus norvegicus), P08482 | CHO-M1 cells, Fluo-4 calcium, ACh EC80 antagonist mode; hits give low values | B-score at 10 µM | 3.4% of 64,000 active;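 active = calcium fluorescence response, raw or row-and-column corrected B-score, differing from the plate sample mean either way at a set confidence level, mostly lower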
Target sequence (P08482 whole entry, looked up): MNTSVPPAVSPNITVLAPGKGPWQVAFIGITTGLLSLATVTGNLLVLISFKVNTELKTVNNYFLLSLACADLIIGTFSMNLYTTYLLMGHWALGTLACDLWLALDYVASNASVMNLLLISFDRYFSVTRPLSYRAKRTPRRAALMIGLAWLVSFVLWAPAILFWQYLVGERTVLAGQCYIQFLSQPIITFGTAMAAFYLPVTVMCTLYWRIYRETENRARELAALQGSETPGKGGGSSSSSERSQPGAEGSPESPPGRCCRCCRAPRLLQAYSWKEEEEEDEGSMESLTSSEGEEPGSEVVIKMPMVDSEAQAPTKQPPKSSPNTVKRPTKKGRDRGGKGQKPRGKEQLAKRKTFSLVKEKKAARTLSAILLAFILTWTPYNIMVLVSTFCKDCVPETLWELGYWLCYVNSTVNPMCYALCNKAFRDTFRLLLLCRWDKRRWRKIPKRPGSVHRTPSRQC
tolC growth inh = growth inhibitors of E. coli tolC mutant, primary screen, strain BW25113 ΔtolC::kan, 384-well. OD615. growth inhibition, % at 10 µM (by protocol). 2.2% of 65,000 active. AID 573, 2007;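 active = growth inhibition at or above a cutoff equal to the mean over every tested compound plus 3 SD, cut at about 60% in these data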;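 note: growth measured after 20 h incubation at 37 °C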
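Test system: E. coli BW25113 ΔtolC::kan bacteria | Medium: Kanamycin-containing LB broth (50 µg/mL) | Dosing: One dose of 10 µM final | Times: 20 h incubation with compound, 37 °C | Detection: Optical density read at 615 nm | Read-out basis: Percent growth inhibition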
Hsp90 block = tumor Hsp90 inhibitors, primary screen, cell lysate, fluorescence polarization, NCI-N417 lysate. Heat shock protein HSP 90-alpha (Homo sapiens), P07900. 0.35% of 64,000 active. Cy3B-geldanamycin FP displacement. inhibition, % at 30 µM;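 active = inhibition above 50%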;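 note: 0% = tracer plus lysate wells and 100% = tracer alone without lysate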
Ecoli WT expand = growth inhibitors of wild-type E. coli, primary screen, strain BW25113, expanded library, OD600. AID 710, 2007. 0.15% of 98,000 active. OD600 absorbance. growth inhibition, % at 100 µM;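 active = growth inhibition above about 50% at one test dose, limit read from the data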;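 note: growth measured after 20 h incubation at 37 °C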
BAP1 inh confirm = BAP1 deubiquitinase inhibitors, hit retest, confirmation, orthogonal assay, biochemical, Ub-ethyl ester substrate, HPLC readout; purified BAP1, Ub-ethyl ester hydrolysis; hits give low values; shares compounds with BAP1 block; % of control activity, % at 20 µM; AID 753, 2007; 8% of 310 active;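 active = percent of control activity at or below 60%; inconclusive = HPLC trace unusable from injection failure or solvent front hiding peaks; inactive = the rest, plus ubiquitin peak ratio over a set limit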
* marks the source's active call; other numbers are inactive results; i = inactive; ? = inconclusive; . = no result shown; + = active, no number. The list is not random: actives were taken first. Their share in the collection is about 5.1%.

SMILES	BAP1 block	M1 ag	M1 antag	tolC growth inh	Hsp90 block	Ecoli WT expand	BAP1 inh confirm
Cc1ccc(S(=O)(=O)c2cc3c(=O)n4ccccc4nc3n(CC3CCCO3)c2=N)cc1 (stereo not given)	i	-0.017	-1.5	0	-16	.	.
Nc1c(C(=O)c2ccc(Br)s2)oc2ccccc12	+	-0.42	1.4	4	0	4	81
Brc1ccc(C2Nc3cccc4cccc(c34)N2)o1	+	-0.95	-0.0099	21	13	0	86
O=C(Nc1ccccc1NC(=O)NC1CCCCC1)NC1CCCCC1	+	.	.	-3	3	-6	104
CCOC(=O)c1c(NC(=O)c2cccs2)sc(C)c1CC	+	.	.	5	-5	-4	59*
COc1ccc(OC)c(NC(=O)CCN2CCN(c3ccccc3)CC2)c1	i	1.2	-0.093	-1	-4	-3	.
CCN(CC)c1ccc2cc(C(=O)Nc3cccc(C)c3)c(=N)oc2c1	i	.	.	.	.	.	.
O=C(CSc1nnc(C2CC2)n1Cc1ccccc1)c1cc2ccccc2o1	+	-0.01	-0.064	8	-34	-6	91
COc1ccc(OC)c2c1sc(=NC(=O)c1ccco1)n2C	+	-1.5	-2.5	4	-2	3	91
CCOC(=O)c1ccc(NC(=O)CCc2ccc(CC)o2)cc1	+	-0.036	-0.45	56	0	6	96
N#Cc1c(N=Cc2ccccc2)oc(-c2ccccc2)c1-c1ccccc1	i	.	.	.	.	.	.
O=C(O)c1cc(S(=O)(=O)Nc2ccc3oc(=O)sc3c2)ccc1O	i	-0.72	-1.4	5	43	-3	.
O=C(NCCNC(=O)c1ccccc1O)c1ccccc1O	i	.	.	.	.	.	.
CCOC(=O)C(C(C)=O)c1c(Br)c(O)c(O)c2c(C(=O)c3ccc(C)cc3)coc12 (stereo not given)	+	-0.22	0.22	16	-1	.	68
CC(=O)C1=C(C)NC(SCC(=O)c2cc(Cl)ccc2Cl)=C(C#N)C1c1ccco1 (stereo not given)	+	.	.	36	-11	.	96
O=C(Nc1ccccc1)C1=C(O)CC(c2ccoc2)CC1=Nc1ccccc1 (stereo not given)	+	-0.44	-0.38	35	-6	-7	?
Nc1nc(-c2cccnc2)nn1C(=O)COc1ccccc1	+	-0.28	0.39	-19	-1	-3	96
CCOC(=O)C1=C(C)OC(N)=C(C(=O)OCC)C1c1ccncc1 (stereo not given)	i	0.76	0.64	7	-3	-3	.
CCOC(=O)c1cn(-c2nc(-c3ccc(Cl)cc3)cs2)c2c(F)c(N3CC(C)OC(C)C3)c(F)cc2c1=O (stereo not given)	.	.	.	.	.	-5	.
CCOC(=O)c1oc2ccc3c(c2c1C)C(=O)CC1(CCN(C(=O)OCC)CC1)O3	+	2.3	-0.55	52	0	-10	84
O=C(Cc1cccs1)Nc1ccc(Cl)cc1	i	0.035	-0.93	13	-19	9	.
COc1ccc(C)cc1NC(=O)CN1CCN(S(=O)(=O)c2ccc(Cl)cc2)CC1	i	0.26	0.48	-4	-1	-2	.
CCOc1ccc(C(=O)NCC(=O)OCC(=O)N2C(C)CCCC2C)cc1 (stereo not given)	.	.	.	.	.	-1	.
Cc1ccc2[nH]c(=O)c(CN(Cc3cccs3)Cc3nnnn3Cc3ccccc3)cc2c1	+	-0.0065	-0.65	55	-1	-13	67
O=C(CCn1c(=O)c2sccc2n(CC(=O)OCc2ccccc2)c1=O)NCc1ccco1	i	0.2	0.54	-2	-1	2	.
SMILES	BAP1 block	M1 ag	M1 antag	tolC growth inh	Hsp90 block	Ecoli WT expand	BAP1 inh confirm
CC1=C(C(=O)Nc2ccccn2)C(c2ccccc2Cl)NC(=O)N1 (stereo not given)	i	.	.	.	.	.	.
CCOC(=O)c1cnc(SCC(=O)Nc2sc(C)c(C)c2C#N)nc1N	+	-0.25	0.04	2	-4	-5	31*
COc1ccc(CC(=O)Nc2ccc(-c3noc(-c4cccc(OC)c4)n3)cc2)cc1	+	-0.49	0.8	-10	-5	-9	77
COc1cc2c(cc1OC)C(C(=O)N1CCCC1)C(c1ccccc1F)N(C)C2=O (stereo not given)	.	-1.2	-0.0072	-5	.	3	.
C=CCn1cc(C(=O)NCc2ccco2)c(=O)c2cc(S(=O)(=O)N3CCCCCC3)ccc21	+	-0.11	-0.49	68*	-6	-22	97
O=C(CSc1nnnn1C1CCCC1)Nc1cccc(NC(=O)c2ccco2)c1	i	0.99	0.67	24	-2	3	.
COCCn1nnnc1C(C(C)C)N(Cc1cccnc1)Cc1cc2cc(OC)ccc2[nH]c1=O (stereo not given)	+	-0.064	0.95	-5	0	8	114
C=CCn1c(COc2cccc(C)c2)nnc1SCC(=O)NC(=O)NCc1ccco1	+	-0.11	-0.011	1	-2	-5	137
Cc1ccccc1OCc1nnc(SCC(=O)Nc2ccc3c(c2)oc2ccccc23)n1C	+	0.95	0.65	-1	-4	-14	120
O=C(O)CCc1ccc(-c2ccccc2)n1-c1cccc(O)c1	+	-0.16	0.63	9	-4	0	143
COc1cccc(NC(=O)CCc2nc(-c3ccccc3F)no2)c1	.	.	.	.	.	7	.
COc1cc(C2NC(=O)NC(C)=C2C(=O)OCC2CCCO2)cc(Br)c1O (stereo not given)	i	.	.	.	.	.	.
S=c1[nH]nc(-c2ccco2)o1	i	.	.	.	.	.	.
CCOC(=O)c1oc2ccc(S(=O)(=O)n3nc(-c4ccc(OC)cc4)cc3N)cc2c1C	+	1.6	0.43	20	-1	-23	75
CCOc1ccc(OCC)c(NC(=O)c2[nH]c(C)c(C(C)=O)c2C)c1	+	0.4	0.79	-35	25	-7	121
CCOc1cc2[nH]c(=S)n(CCCCC(=O)NCc3ccco3)c(=O)c2cc1OCC	+	-0.32	0.35	-8	-2	0	90

Source: PubChem BioAssay
